Assay outcomes from PubChem.
Diaphorase act: activates diaphorase or chemically reduces, flagging diaphorase assay artifacts | Diaphorase/resazurin coupled assay, resorufin fluorescence, 16 min; hits give high values; 1 = vehicle wells, 0 = NADH-free wells | activation factor at 20 µM | hit rate 0.005% among 190,000 | AID 1229;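 active means diaphorase activity raised at least twofold by the compound at 20 µM; inactive means activation factor below 2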
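System – purified diaphorase enzyme from Clostridium kluyveri · Input – enzyme 0.07 U/mL final · Also added – final NADH 0.114 mM, resazurin 0.1 mM · Measured by – fluorescence of resorufin, 544 nm excitation, 590 nm emission · Timing – 16 min enzyme reaction, ambient temperature · Measure – resorufin increase flagging diaphorase activators or reducers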
G6PDH counter: counter-screen for G6PDH assay hits: L. mesenteroides G6PDH inhibition; Purified L. mesenteroides G6PDH, diaphorase/resazurin coupled fluorescence, 45 min; inhibition, % at 5 µM; hit rate 0.12% among 200,000; AID 1020
Redox H2O2 prof: compounds producing H2O2 with reducing agent – biochemical, NIH compound library profiling, artefact control for MLSCN library redox annotation, primary screen | activation, % at 10 µM | DTT-dependent redox cycling H2O2, phenol red/HRP absorbance; 100% = 100 µM peroxide control, 0% = buffer | hit rate 0.03% among 200,000;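 active means activation of at least 50% relative to the plate's high and low controls in the primary single-dose screen; inactive means activation below 50%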;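 further: compound incubated with DTT at 0.8 mM final as the reducing agent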
Diaphorase inh: diaphorase inhibition or chemical oxidation counter-screen; diaphorase resazurin-to-resorufin fluorescence, NADH, 16 min; bacterial (C. kluyveri) enzyme, not human; hit rate 0.69% among 190,000; AID 1217; inhibition, % at 20 µM;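 active means primary screen inhibition at 20 µM above a set limit, cut at about 50% in these data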;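 further: plate controls were DMSO with full reaction for no effect and wells lacking NADH for full effect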
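Assay system – diaphorase enzyme from Clostridium kluyveri · Amount – diaphorase 0.14 U/mL (working solution) · Times – reaction incubation of 16 min at room temperature · Controls – No-NADH positive control and DMSO neutral control · Signal – resorufin fluorescence 544/590 nm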
PfG6PD inh: PfG6PD (Plasmodium falciparum) enzyme inhibition. PfGluPho enzyme, NADPH resazurin-diaphorase fluorescence. inhibition, % at 20 µM. hit rate 0.78% among 350,000. AID 504690;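 active means inhibition reaching at least a set limit at 20 µM in the primary screen, cut at about 59% in these data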;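 further: 0% = DMSO wells with substrate and 100% = DMSO wells lacking glucose-6-phosphate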
Lmaj promast: Leishmania major promastigote growth inhibition | Leishmania major promastigotes, resazurin fluorescence viability | inhibition, % at 10 µM | hit rate 9% among 200,000 | AID 1063;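 further: promastigotes grown with compound for 44 hours at 28 °C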
Numbers without * were called inactive; nt = not tested or not shown. The entries come from a sample that favours hits as a whole. Unless noted, no stated cut-off is given here; in the data, active means inhibition above about 50%; inactive means the rest.

SMILES	Diaphorase act	G6PDH counter	Redox H2O2 prof	Diaphorase inh	PfG6PD inh	Lmaj promast
Cc1ccn2c(Nc3ccccc3C)c(-c3ccncc3)nc2c1	0.8	-14.2	-0.3	20.2	9.8	86.0*
COc1ccc(/C=C/C(=O)c2ccccc2)cc1Cn1nnc2ccccc21	0.9	-16.3	1.8	13.5	0.7	100.0*
CCCN(C(=O)CSc1nnc(-c2ccc3c(c2)OCO3)o1)C1CCS(=O)(=O)C1 (centres undefined)	nt	nt	nt	nt	-3.0	nt
COc1cc2cc(CN(Cc3cccs3)C(=S)Nc3ccccc3)c(=O)[nH]c2cc1OC	0.8	4.7	-0.1	20.8	12.1	81.3*
O=C(Nc1ccc(S(=O)(=O)Nc2ccccc2)cc1)c1ccc(CN2CCOCC2)cc1	0.8	11.5	-0.7	23.2	17.5	82.5*
CNc1c(-n2cc(C(=O)OC)c(C(=O)OC)c2C(=O)OC)c(=O)n(C)c(=O)n1C	nt	nt	nt	nt	-6.6	nt
CC1=C/C(=C\c2ccc(Br)o2)C(=O)O1	0.8	-15.2	-0.1	17.4	-13.2	-4.5
O=C(Nc1ccccc1)c1ccc(CN2CCc3ccccc3C2)cc1	0.9	0.6	-0.8	5.7	-0.1	13.1
C=C(C)C1CC=C(C)/C(=N/NC(=O)c2ccc(NC(=O)c3cccc(C)c3)cc2)C1 (centres undefined)	0.8	11.0	-4.1	19.5	-2.1	100.0*
O=C(CCSc1nc2ccccc2o1)Nc1ccccc1	nt	nt	nt	nt	5.1	nt
COc1cccc(CNCCc2c[nH]c3ccccc23)c1OCc1ccccc1	1	10.2	0.2	-2.8	18.8	98.6*
CCOC(=O)c1sc2nc(C)nc(SCC(=O)NC(C)CCc3ccccc3)c2c1C (centres undefined)	0.9	-2.7	0.8	14.3	-3.5	95.9*
Fc1ccc(N2CCN(C3=Nc4cccc5cccc3c45)CC2)cc1	0.9	-0.3	0.2	10.5	23.1	98.0*
COc1ccccc1C(=O)COC(=O)c1ccc(Cl)nc1	nt	nt	nt	nt	3.2	nt
Cc1nc(C)n(CC(O)COc2ccc3c(c2)CCC3)n1 (centres undefined)	1	-1.1	2.3	4.8	5.2	-3.8
N#Cc1c(N)n[nH]c1-c1cc2c([nH]1)CCCC2	0.8	2.9	-0.5	24.2	1.1	11.6
Cn1c(SCC(=O)Nc2ccc(NC(=O)c3cccs3)cc2)nnc1-c1ccncc1	0.9	1.1	1.2	14.1	-0.8	-5.7
CC(=O)Nc1ccc(C(=O)OCc2ccc(Cl)c(Cl)c2)cc1	0.8	-12.5	-0.2	20.1	-1.0	62.0*
CC1=NN(c2ccc(C)c(C)c2)C(=O)/C1=C\C=C\c1ccc([N+](=O)[O-])o1	1	-0.7	0.2	-3.6	22.3	98.4*
COc1ccc(/C=C(/C(=O)NCc2ccccc2)c2ccccc2)cc1	0.9	8.8	-0.1	7.6	1.6	92.3*
COc1ccc(CC(=O)OCC(=O)Nc2cc(Cl)ccc2C)cc1	nt	nt	nt	nt	8.6	nt
CCOc1cccc(C2C(C#N)=C(N)Oc3cc(C)[nH]c(=O)c32)c1OCC (centres undefined)	nt	nt	nt	nt	0.5	nt
CC(C)(C)OC(=O)COc1cc(O)c2c(=O)cc(-c3ccccc3)oc2c1	0.9	-45.6	0.4	11.5	-22.2	-4.1
COc1cc(C(=O)NCCCc2nc3ccccc3n2Cc2cc(C)ccc2C)cc(OC)c1OC	0.9	16.7	0.6	12.6	14.1	69.3*
O=C(NCCc1ccccc1)N1CCCC(CNS(=O)(=O)Cc2ccccc2)C1 (centres undefined)	0.8	15.9	2.0	20.2	-10.4	0.0
Cc1nnsc1C(=O)N/N=C/c1ccc2ccccc2c1O	0.7	3.2	0.4	26.1	-22.0	100.0*
Cc1noc(C)c1C(=O)Nc1ccc(-c2nnc3n2CCCCC3)cc1	nt	nt	nt	nt	-8.6	nt
Cn1ccnc1SCC(=O)N1CCc2ccccc21	nt	nt	nt	nt	1.7	nt
Cc1ccccc1N=CC1=C(O)c2ccccc2C1=O	0.9	7.6	-0.5	10.4	-0.6	-0.5
O=C(c1cccc2c1-c1ccccc1C2)N1CCCCC1	nt	nt	nt	nt	-7.1	nt
